Consider 36 sequences from the array DNA melting data of Ke et al. (doi:10.1101/2024.01.08.574731).

The nature of series [1]: folding enthalpy; higher = less favourable; fluorescence melt of hairpins on a sequencing array, two-state fit. Particulars: sodium 0.088 M. In outline:
(§1)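 Cy3 fluorescence of library hairpins on a sequenced MiSeq flow cell, with annealed Cy3 and quencher oligos, was imaged in 50 mM Na-HEPES pH 8.0, 25 mM NaCl in 2.5 °C steps up to 60 °C. Signals were normalised to pre-quench Cy3 and to control variants. Melting temperature and folding enthalpy came from bootstrapped two-state fits, inverse-variance combined over four replicates. Fitted temperatures were raised by 9.35 °C to match UV melts.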

The nature of series [2]: melting temperature; fluorescence melt of hairpins on a sequencing array, two-state fit, raised by 9.35 °C to match UV melts. Particulars: sodium 0.088 M. In outline:
as §1

Consider GTTAACCCGAAAGGGAAC (((..(((....)))))), for which the folding enthalpy in series [1] is -12.2 kcal/mol. Moreover, in series [2], the Tm came to 25.9 °C.
For GTTAACCGAAAGGTGAAC (((.(((....))).))) the same measures were -27.7 kcal/mol and 48.9 °C.
In the case of GTTAACGAAAGTTATAAC ((((((....)))..))), the folding enthalpy in series [1] is -13.3 kcal/mol. The Tm in series [2] is 26.4 °C.
GTTAACGAAAGTTGAAAC ((((((....)))..))): in series [1], the folding enthalpy was -11.1 kcal/mol. Besides, the Tm in series [2] is 24.9 °C.
In the same order, the values of GTTAACGGAAACGTTAAC (((((((....))))))) are -42.3 kcal/mol and 56.9 °C.
As to GTTAAGCCGAAAGGCAAC (((..(((....)))))), in series [1], the folding enthalpy is -10.5 kcal/mol. The Tm in series [2] was found to be 32.9 °C.
On to GTTAAGCGAAAGCTAAAC (((.(((....))).))), for which the folding enthalpy in series [1] was -19.9 kcal/mol. Also, in series [2], the Tm came out at 41.5 °C.
On to GTTAAGGGAAACCCTAAC ((((.((....)).)))), for which, in series [1], the folding enthalpy is -14.2 kcal/mol. The Tm in series [2] was determined as 30.3 °C.
In the same order, the values of GTTAATGGAAACATTGAC ((.((((....)))).)) are -26.1 kcal/mol and 37.3 °C.
GTTACAGGAAACTGCAAC (((.(((....))).))): the folding enthalpy in series [1] was -23.4 kcal/mol. Besides, the Tm in series [2] worked out at 35.8 °C.
With GTTACCCCGAAAGGGAAC (((..(((....)))))), the folding enthalpy in series [1] is -16.5 kcal/mol. Moreover, the Tm in series [2] came out at 32.9 °C.
In the same order, the values of GTTACCCGAAAGGGAAC (((.(((....)))))) are -17.1 kcal/mol and 43.7 °C.
For GTTACCGAAAGGTAAC ((((((....)))))), the folding enthalpy in series [1] was -34.6 kcal/mol. Also, in series [2], the Tm is 66.4 °C.
As for GTTACCGAAAGGTAGAAC ((((((....)))..))), the folding enthalpy in series [1] was -10.1 kcal/mol. Moreover, the Tm in series [2] came out at 29.3 °C.
As to GTTACCGAAAGGTCTAAC ((((((....)))..))), the folding enthalpy in series [1] is -9.14 kcal/mol. For the same sequence, the Tm in series [2] was 29.2 °C.
For the sequence GTTACCGAAAGGTGTAAC ((((((....)))..))), in series [1], the folding enthalpy was -14.9 kcal/mol. In series [2], the Tm is 32.2 °C.
For GTTACGGGAAACCGCAAC (((.(((....))).))), the folding enthalpy in series [1] was -26 kcal/mol. Besides, the Tm in series [2] was 41.7 °C.
For GTTACTGAAAAGTAAC ((((((....)))))) the same measures were -33.8 kcal/mol and 49.4 °C.
For the sequence GTTACTGGAAACAGTAAC (((((((....))))))), the folding enthalpy in series [1] is -60.8 kcal/mol. Further, in series [2], the Tm came out at 54.1 °C.
For GTTAGACGAAAGTCCAAC (((.(((....))).))), the folding enthalpy in series [1] is -17.3 kcal/mol. The Tm in series [2] turned out to be 38 °C.
GTTAGAGAAATCTAAC ((((((....)))))): the folding enthalpy in series [1] was -27.9 kcal/mol. Further, the Tm in series [2] is 38.4 °C.
GTTAGAGGAAACTCTAGC (.(((((....))))).): the folding enthalpy in series [1] was -23.1 kcal/mol. The Tm in series [2] is 34.5 °C.
For GTTAGCCGAAAGGCGAAC (((.(((....))).))) the same measures were -20.5 kcal/mol and 57.6 °C.
Take GTTAGCGAAAGCTAAAC ((((((....))).))): the folding enthalpy in series [1] was -13.7 kcal/mol. Also, the Tm in series [2] is 46.5 °C.
As to GTTAGCGAAAGCTATAAC ((((((....)))..))), the folding enthalpy in series [1] was -12.7 kcal/mol. Further, in series [2], the Tm was determined as 31.4 °C.
For GTTAGCGAAAGCTCAAC ((((((....))).))), the folding enthalpy in series [1] is -11.8 kcal/mol. In addition, the Tm in series [2] is 32.7 °C.
On to GTTAGCGAAAGCTGGAAC ((((((....)))..))), for which the folding enthalpy in series [1] was -8.68 kcal/mol. Further, the Tm in series [2] came to 27 °C.
GTTAGCGAAAGCTGTAAC ((((((....)))..))): the folding enthalpy in series [1] was -9.81 kcal/mol. Moreover, in series [2], the Tm is 31.6 °C.
Take GTTAGCGGAAACACTAAC (((((.(....).))))): the folding enthalpy in series [1] is -30.3 kcal/mol. Further, the Tm in series [2] stood at 36.6 °C.
Consider GTTAGCGGAAACGCCAAC (((.(((....))).))), for which, in series [1], the folding enthalpy was -17.3 kcal/mol. In addition, the Tm in series [2] came to 37.4 °C.
In the same order, the values of GTTAGTCGAAAGACGAAC (((.(((....))).))) are -25.6 kcal/mol and 49 °C.
For the sequence GTTAGTGGAAACGCTAAC (((((.(....).))))), the folding enthalpy in series [1] is -31.8 kcal/mol. Besides, the Tm in series [2] came out at 45.3 °C.
For the sequence GTTAGTGGAAACGTTAAC ((((..(....)..)))), the folding enthalpy in series [1] was -10.1 kcal/mol. Further, the Tm in series [2] is 27.6 °C.
Turning to GTTATACCGAAAGGTAAC (((..(((....)))))), the folding enthalpy in series [1] was -10.4 kcal/mol. For the same sequence, in series [2], the Tm turned out to be 32.8 °C.
As for GTTATACGAAAGTAGAAC (((.(((....))).))), the folding enthalpy in series [1] is -29.9 kcal/mol. For the same sequence, the Tm in series [2] worked out at 45.1 °C.
Consider GTTATCCCGAAAGGGAAC (((..(((....)))))), for which the folding enthalpy in series [1] is -10 kcal/mol. Moreover, the Tm in series [2] stood at 26.8 °C.
